# High-throughput results as filed in PubChem BioAssay.
# Hits are enriched below; roughly 3.9% of the tested compounds scored in any of these assays.
# CRFR2-BP antag: CRF-BP/CRF-R2 complex antagonism. HEK293 CRF-R2/CRF-BP, CRF-induced calcium fluorescence. inhibition, % at 11.8 µM. 0.59% of 350,000 active;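 active means inhibition of the ligand-induced calcium signal above about 50% at the single tested concentration, limit read from the data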
# CRFR2-BP ag: agonists of human CRF-binding protein/CRF-R2 receptor complex; 0.46% of 350,000 active; HEK293 CRF-R2/CRF-BP, calcium dye fluorescence (FLIPR); percent of saturating CRF peptide response; activation, % at 13.2 µM;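 active means activation of at least 50%, plus an integration ratio under a set limit after plate pattern correction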;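 further: plate controls were neutral control wells without compound for no effect and CRF at EC100 for full effect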
# TMEM16A inh: mouse TMEM16A channel inhibition, primary screen | Q8BHY3 | HEK293 TMEM16A/YFP iodide influx fluorescence, ionomycin | normalized B-score (activity score, 25-100; higher = stronger inhibition) at 10 µM | 1.2% of 310,000 active | AID 588511;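 active means ratio plate-corrected score three or more library SD toward inhibition, starting fluorescence score within five deviations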;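 further: score derived from kinetic fluorescence span divided by baseline fluorescence per well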
# Target sequence (Q8BHY3 whole entry, looked up): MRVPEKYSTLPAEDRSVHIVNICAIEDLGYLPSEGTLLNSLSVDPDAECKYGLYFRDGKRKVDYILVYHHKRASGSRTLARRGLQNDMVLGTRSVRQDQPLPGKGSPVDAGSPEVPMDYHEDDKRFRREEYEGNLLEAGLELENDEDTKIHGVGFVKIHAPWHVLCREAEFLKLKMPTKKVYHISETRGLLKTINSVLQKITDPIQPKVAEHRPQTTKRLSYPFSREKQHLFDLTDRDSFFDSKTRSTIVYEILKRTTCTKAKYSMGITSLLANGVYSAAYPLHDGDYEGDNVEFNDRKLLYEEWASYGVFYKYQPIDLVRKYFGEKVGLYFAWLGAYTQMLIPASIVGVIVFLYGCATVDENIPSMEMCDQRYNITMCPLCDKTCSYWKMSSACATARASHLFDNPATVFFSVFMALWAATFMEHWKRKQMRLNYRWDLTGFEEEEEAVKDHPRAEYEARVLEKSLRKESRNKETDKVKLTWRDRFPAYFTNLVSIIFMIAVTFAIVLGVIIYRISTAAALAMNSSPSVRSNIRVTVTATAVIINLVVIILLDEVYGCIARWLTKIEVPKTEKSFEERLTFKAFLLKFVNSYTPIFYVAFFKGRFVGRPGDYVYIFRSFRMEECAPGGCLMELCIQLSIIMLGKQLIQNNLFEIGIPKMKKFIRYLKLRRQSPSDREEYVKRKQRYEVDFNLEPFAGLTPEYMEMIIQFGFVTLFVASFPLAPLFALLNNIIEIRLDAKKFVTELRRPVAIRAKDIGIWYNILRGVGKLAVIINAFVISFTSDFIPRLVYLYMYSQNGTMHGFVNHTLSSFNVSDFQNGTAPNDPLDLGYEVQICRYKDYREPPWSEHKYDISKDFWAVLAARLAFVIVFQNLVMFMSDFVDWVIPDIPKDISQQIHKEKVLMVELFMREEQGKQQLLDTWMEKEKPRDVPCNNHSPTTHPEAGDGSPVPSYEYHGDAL
# ANO1 activ: activates or potentiates the mouse TMEM16A chloride channel. Q8BHY3. HEK293 TMEM16A/YFP-H148Q/I152L, iodide quench fluorescence; stronger effect = lower value. 0.3% of 340,000 active. B-score at 10 µM;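 active means fluorescence-ratio B-score plate-corrected deviation score at least 3 library SD below zero, with starting fluorescence score within 5 deviations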;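 further: channel opened by trigger with iodide after compound preincubation; score built on the fluorescence ratio of max minus min over baseline; more negative score means more quench and so TMEM16A activation or potentiation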
# TAAR1 ag: human TAAR1 agonism; CHO RD-HGA16 TAAR1, Fluo-8 calcium fluorescence; vehicle wells 0%, saturating PEA agonist 100%; Q96RJ0; AID 624467; activation, % at 3 µM; 0.99% of 360,000 active;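 active means activation above the mean activation of all test compounds in the run plus 3 SD, cut at about 38% in these data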
#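 Assay system: CHO-derived RD-HGA16 cells with stable Gα16 and human TAAR1; timing: 17-24 h seeding, 75 min 37 °C dye, 30 min RT; read-out: % activation from peak over basal fluorescence ratio, DMSO-to-PEA scaled; measured by: kinetic Fluo-8 calcium fluorescence; benchmarks: low control DMSO, high control PEA (EC100); doses: 3 µM single concentration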
# TAAR1 antag: human TAAR1 antagonism; inhibition, % at 3 µM; 1.5% of 360,000 active; CHO RD-HGA16 TAAR1, Fluo-8 calcium fluorescence, antagonist; Q96RJ0;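 active means inhibition above a per-plate cutoff, the mean inhibition of test compounds on that plate plus 3 SD, cut at about 49% in these data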;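 further: 0% = DMSO plus EC80 beta-PEA response and 100% = DMSO alone without agonist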
#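 Test system: hTAAR1-expressing CHO RD-HGA16 cells, Gα16-coupled; Probe or stimulus: EC80 β-phenethylamine stimulus; Compound dosing: single nominal final test compound concentration of 3 µM; Timing: 140 s kinetic read after compound, 140 s after agonist; Signal: Fluo-8 calcium-sensitive fluorescence; Measure: % inhibition of agonist calcium response; Controls: DMSO and EC80 PEA controls.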
# Numbers without * were called inactive; i = inactive; . = no result given.
SMILES,CRFR2-BP antag,CRFR2-BP ag,TMEM16A inh,ANO1 activ,TAAR1 ag,TAAR1 antag
CCOC(=O)C1=C(C)N=c2s/c(=C/c3cccc([N+](=O)[O-])c3O)c(=O)n2C1c1ccccc1 (configuration not stated),1,1,100*,i,-2,-10
CCSc1nnc(NC(=O)C2CSC3(C)CCC(=O)N23)s1 (configuration not stated),-4,2,.,i,0,-12
COc1ccc(NC(=O)c2cc(-c3ccc(OC)c(OC)c3)nc3ccccc23)c(OC)c1,5,3,i,i,10,43
CCc1cc2c(=O)c(-c3nc4ccccc4[nH]3)coc2c(CN2CCCCC2)c1O,-4,-1,i,i,2,-8
Cn1cc(C2=C(c3ccc(Cl)cc3Cl)C(=O)NC2=O)c2ccccc21,-156,144*,i,i,23,5
CC(C)C(NC(=O)c1ccco1)C(=O)NC1CCCCCC1 (configuration not stated),105*,0,i,i,4,-20
COc1ccc(CNC(=O)c2cc(C)nc3ccccc23)cc1OC,4,-1,i,-5.6*,2,-3
CC(C)(C)n1nnnc1C(c1ccc(F)cc1)N(Cc1ccc(F)cc1)Cc1ccco1 (configuration not stated),-33,-1,i,-5.1*,4,17
CCc1ccc(NC(=O)CO/N=C(\C)c2cc3ccccc3o2)cc1,3,7,100*,i,-1,-7
COc1ccc(-n2c(O)c(C=Nc3ccccc3)c3ccccc3c2=O)cc1,-6,4,i,i,2,-1
Cc1ccc(CNC(=O)CCCn2c(=O)c3ccccc3n(CC(=O)NC3CCCC3)c2=O)cc1,-6,-1,i,i,2,6
N#C/C(=N\Nc1ccc([N+](=O)[O-])cc1)C(N)=S,57*,12,100*,i,5,-30
CCN(CC)S(=O)(=O)c1ccc(NC(=O)c2ccccc2N(C)S(C)(=O)=O)cc1,-32,-1,i,i,5,3
O=C(COc1ccccc1)NC(=S)Nc1ccc2c3c(cccc13)CC2,-24,4,i,i,9,5
COc1cc(/C=C2\SC(=S)N(NC(=O)c3ccc(O)cc3)C2=O)ccc1O,-53,53*,i,i,57*,35
Cc1ccccc1CN1CCN(Cc2ccc3cccc(F)c3n2)CC1CCO (configuration not stated),-1,-1,i,i,1,-26
CC[C@H](C)[C@@H](C(=O)NCCCCCCCCCCC(=O)N1CCN(C(=O)OC(C)(C)C)CC1)n1cc(CCCCCNC(=O)OC(C)(C)C)nn1,30,7,25*,i,18,60*
CC(NC(=O)C1CCCN1S(=O)(=O)c1ccccc1)c1ccccc1 (configuration not stated),-6,1,i,i,3,9
O=C(c1[nH]c(C(F)(F)F)nc1-c1ccccc1)N1CCN(c2ncc(C(F)(F)F)cc2Cl)CC1,.,.,.,.,49*,49*
C=CCN1C(=O)/C(=C/c2ccc(OC(C)=O)c(OCC)c2[N+](=O)[O-])SC1=S,59*,46,.,i,8,-10
COc1ccc(S(=O)(=O)NCCc2c[nH]c3ccc(C)cc23)cc1,4,0,i,i,1,-6
COc1ccc2c(CC#N)c[nH]c2c1,-75,78*,i,i,-1,11
CC(C)=CCc1c(O)cc2c(=O)c3ccc(O)cc3oc2c1O,-13,0,i,-7*,8,18
COc1ccc(NC(=O)c2cccc(S(=O)(=O)Nc3ccc(Br)cc3)c2)cn1,-19,-1,25*,i,9,42
Clc1ccc(-c2nnc(Sc3nc4ccccc4o3)c3ccccc23)cc1,14,0,i,i,3,-9
SMILES,CRFR2-BP antag,CRFR2-BP ag,TMEM16A inh,ANO1 activ,TAAR1 ag,TAAR1 antag
CCN(c1ccccc1)S(=O)(=O)c1cccc(C(=O)NCC(c2ccc(F)cc2)N2CCOCC2)c1 (configuration not stated),17,0,.,i,0,2
COc1cccc(OC)c1CNC(=O)C1CCC(=O)N(CC2CCCCC2)C1 (configuration not stated),-13,0,i,i,0,-17
COc1cccc(OCC(=O)NC2CCS(=O)(=O)C2)c1 (configuration not stated),-8,1,.,i,5,6
CC1CN(C(=O)c2ccc(NS(=O)(=O)c3ccc(F)c(F)c3)cc2)CC(C)O1 (configuration not stated),13,2,i,i,1,10
O=C(CSc1nc2ccc([N+](=O)[O-])cc2[nH]1)c1ccc2ccccc2c1,-15,0,i,i,7,52*
CS(=O)(=O)N(CCc1ccccc1)CC(=O)Nc1ccc(OCc2ccccc2)cc1,-2,4,i,-20*,2,17
O=C(Nc1ccc(F)cc1)c1ccccc1F,6,1,i,i,9,-2
COC(=O)c1ccc(C(=O)OC)c(NC(=S)N2CCN(C(=O)C3CCCO3)CC2)c1 (configuration not stated),-2,-1,i,i,2,-9
COC(=O)c1cc(NC(=O)CN(c2ccccc2OC)S(=O)(=O)c2ccccc2)ccc1Cl,-10,-2,i,i,7,51*
COc1cc(/C=C2/SC(=S)N(CC3CCCO3)C2=O)ccc1O (configuration not stated),-217,151*,i,i,42*,42
COC(=O)COc1ccc(Oc2nc(SC)nc(N(C)C)n2)nn1,-55,55*,i,i,3,1
O=C(NCc1ccc(OC(F)(F)F)cc1)c1cccc2c1C(=O)c1ccc(N3CCCCC3)cc1S2(=O)=O,-20,68*,.,i,6,13
O=C1S/C(=C/c2ccc(N3CCOCC3)o2)C(=O)N1Cc1c(F)cccc1Cl,-43,84*,i,i,10,19
O=C(Nc1ccc(S(=O)(=O)NC2=NCCCCC2)cc1)c1ccccc1Cl,5,1,i,i,0,-7
CCOC(=O)Oc1ccc2c(=O)c(Oc3cccc(C)c3)coc2c1,52*,-4,i,i,0,1
c1ccc(CNc2nc(NCCOc3ccccc3)c3sccc3n2)cc1,.,.,.,.,59*,95*
